In brackets after ≈: the same amount, converted by molar mass.
Assays:
[1] = test system: Staphylococcus aureus; experiment: Antibacterial activity against methicillin-resistant Staphylococcus aureus BAA-1556 by broth microdilution method; type: functional
Method in brief: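 Single colony from Brain Heart Infusion agar grown overnight in BHI broth, aerobic, 37 °C, 190 rpm. Diluted 100-fold in Mueller-Hinton broth, grown to exponential phase. About 5.10^5 CFU/ml then incubated with or without a range of concentrations, vehicle 1% DMSO. Growth read as OD600. MIC per EUCAST is the lowest concentration with no visible growth, i.e. ΔOD600 versus blank (medium + 1% DMSO) equal to zero.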

[2] = test system: Plasma; experiment: Antiplatelet activity in human platelet-rich plasma assessed as inhibition of ADP-induced platelet aggregation at 1.8 uM preincubated for 10 mins followed by ADP addition and measured for 10 mins by light transmission aggregometry relative to control; type: functional; conditions: time 20 min
Method in brief: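 Citrated (3.2%) venous blood from drug-free healthy volunteers aged 20–40 years; PRP from 100 × g 15 min spin, adjusted to 250000/µl with autologous PPP (800 × g 15 min). Compound or vehicle (1% DMSO) preincubated 10 min, then stirring at 1200 rpm, 37 °C, and ADP 10 µM added. Aggregation followed 10 min; AUC expressed as fold-inhibition vs vehicle, mean ± S.D., n = 4–21 donors, Wilcoxon paired test.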

| Compound | MIC [1] | fold change (FC) [2] |
| --- | --- | --- |
| CCCSc1nc(N)c2nnn([C@@H]3C[C@H](O)[C@@H](O)[C@H]3O)c2n1 | > 200 µM | 1.1 |
| CCCSc1nc(N[C@@H]2C[C@H]2c2ccc(F)c(F)c2)c2nnn(C)c2n1 | > 200 µM | 1.08 |
| CSc1nc(N[C@@H]2C[C@H]2c2ccc(F)c(F)c2)c2nnn(C)c2n1 | > 200 µM | 0.94 |
| CCCSc1nc(N[C@@H]2C[C@H]2c2ccccc2)c2nnn([C@@H]3C[C@H](OCCO)[C@@H](O)[C@H]3O)c2n1 | > 200 µM | 3.1 |
| Nc1nc(SCCCO)nc2c1nnn2[C@@H]1C[C@H](O)[C@@H](O)[C@H]1O | > 200 µM | 1 |
| CC(O)CSc1nc(N)c2nnn([C@@H]3C[C@H](O)[C@@H](O)[C@H]3O)c2n1 (stereo partly specified) | > 200 µM | 1 |
| O[C@@H]1[C@H](O)[C@@H](O)C[C@H]1n1nnc2c(N[C@@H]3C[C@H]3c3ccc(F)c(F)c3)ncnc21 | > 200 µM | 1 |
| CCn1nnc2c(N[C@@H]3C[C@H]3c3ccc(F)c(F)c3)nc(SC)nc21 | > 200 µM | 0.87 |
| OCCCSc1nc(N[C@@H]2C[C@H]2c2ccc(F)c(F)c2)c2nnn([C@@H]3C[C@H](OCCO)[C@@H](O)[C@H]3O)c2n1 | > 200 µM | 1 |
| OCCCSc1nc(N[C@@H]2C[C@H]2c2ccc(F)c(F)c2)c2nnn([C@@H]3C[C@H](O)[C@@H](O)[C@H]3O)c2n1 | > 200 µM | 2.7 |
| CCCSc1nc(N[C@@H]2C[C@H]2c2ccc(F)c(F)c2)c2nnn([C@@H]3C[C@H](OCCO)[C@@H](O)[C@H]3O)c2n1 [TICAGRELOR] | 25 µM (≈ 13.1 µg/mL) | 4.3 |
| CCCSc1nc(N[C@@H]2C[C@H]2c2ccc(F)c(F)c2)c2nnn(CC)c2n1 | > 200 µM | 0.97 |
| C[C@H](O)CSc1nc(N[C@@H]2C[C@H]2c2ccc(F)c(F)c2)c2nnn([C@@H]3C[C@H](O)[C@@H](O)[C@H]3O)c2n1 | > 200 µM | 2 |
| CCCSc1nc(N[C@@H]2C[C@H]2c2ccc(F)c(F)c2)c2nnn(C3CCCC3)c2n1 | > 200 µM | 1 |
| CC(O)CSc1nc(N[C@@H]2C[C@H]2c2ccc(F)c(F)c2)c2nnn([C@@H]3C[C@H](OCCO)[C@@H](O)[C@H]3O)c2n1 (stereo partly specified) | > 200 µM | 1.7 |
| O[C@@H]1[C@H](O)[C@@H](O)C[C@H]1n1nnc2c(N[C@@H]3C[C@H]3c3ccc(F)c(F)c3)nc(Cl)nc21 | > 200 µM | 1.1 |
| CCCSc1nc(NCCc2ccc(F)c(F)c2)c2nnn([C@@H]3C[C@H](OCCO)[C@@H](O)[C@H]3O)c2n1 | > 200 µM | 1.1 |
| CCCSc1nc(NC2CC2)c2nnn([C@@H]3C[C@H](OCCO)[C@@H](O)[C@H]3O)c2n1 | > 200 µM | 2.6 |
| CCSc1nc(N[C@@H]2C[C@H]2c2ccc(F)c(F)c2)c2nnn(CC)c2n1 | > 200 µM | 0.91 |
| CCCSc1nc(N)c2nnn([C@@H]3C[C@H](OCCO)[C@@H](O)[C@H]3O)c2n1 | > 200 µM | 1.1 |
| C[C@@H](O)CSc1nc(N[C@@H]2C[C@H]2c2ccc(F)c(F)c2)c2nnn([C@@H]3C[C@H](O)[C@@H](O)[C@H]3O)c2n1 | > 200 µM | 6.2 |
| CCCSc1nc(N[C@@H]2C[C@H]2c2ccc(F)c(F)c2)c2nnn([C@@H]3C[C@H](O)[C@@H](O)[C@H]3O)c2n1 | 25 µM (≈ 12 µg/mL) | 4.8 |
| CCSc1nc(N[C@@H]2C[C@H]2c2ccc(F)c(F)c2)c2nnn(C)c2n1 | > 200 µM | 0.97 |
